In brackets after ≈: the same amount, converted by molar mass.
Columns and labels:
[1] = Inhibition of Escherichia coli DH5-alpha His tagged Fab1; parameters: species or system DH5alpha
Procedure, shortened: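 His-tagged E. coli FabI was expressed in E. coli TOP10 (0.2% arabinose induction), purified on Ni–NTA and eluted with 250 mM imidazole. NADH consumption was read at 340 nm for 10 min at room temperature. IC50 is the concentration giving 50% reduction of absorption.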

Staphylococcus aureus = experiment: Antimicrobial activity against Staphylococcus aureus ATCC 29213; type: functional
Procedure, shortened: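 Agar dilution on Mueller–Hinton agar with 5% horse blood, twofold serial compound dilutions. About 10^4 CFU per spot inoculated. Plates incubated at 35 °C for 20 h. MIC taken as the lowest concentration preventing visible growth.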

| IC50 [1] | MIC (Staphylococcus aureus) | SMILES |
| --- | --- | --- |
| 0.3 µM | 0.5 mg/L (≈ 1.4 µM) | Cc1c(Cc2c(Cl)cccc2Cl)c(=O)ccn1Cc1ccccc1 |
| 4.5 µM | 32 mg/L (≈ 79.9 µM) | CCCCc1c(Cc2c(Cl)cccc2Cl)c(=O)ccn1Cc1ccccc1 |
| 0.3 µM | > 128 mg/L | COC(=O)c1ccc(Cn2ccc(=O)c(Cc3c(Cl)cccc3Cl)c2C)cc1 |
| 22 µM | > 128 mg/L | Cc1c(Cc2c(Cl)cccc2Cl)c(=O)ccn1Cc1ccc(C(=O)O)cc1 |
| 20 µM | 64 mg/L (≈ 221 µM) | Cc1c(Cc2ccccc2)c(=O)ccn1Cc1ccccc1 |
| 4.2 µM | 64 mg/L (≈ 198 µM) | Cc1c(Cc2ccccc2Cl)c(=O)ccn1Cc1ccccc1 |
| 2 µM | 32 mg/L (≈ 89.3 µM) | Cc1c(Cc2ccc(Cl)cc2Cl)c(=O)ccn1Cc1ccccc1 |
| 2.7 µM | 4 mg/L (≈ 12.3 µM) | Cc1c(Cc2c(F)cccc2F)c(=O)ccn1Cc1ccccc1 |
| > 100 µM |  | C=Cc1c(C)n(Cc2ccccc2)ccc1=O |
| > 100 µM |  | Cc1c(CCc2ccccn2)c(=O)ccn1Cc1ccccc1 |
| 0.4 µM | 32 mg/L (≈ 108 µM) | Cc1c(CC2CCCCC2)c(=O)ccn1Cc1ccccc1 |
| 1.8 µM | 8 mg/L (≈ 22.6 µM) | Cc1c(Cc2c(Cl)cccc2Cl)c(=O)ccn1CCCCCO |
| 110 µM |  | Cc1c(Cc2c(Cl)cccc2Cl)c(=O)ccn1CCCCC(=O)O |
| 8.4 µM | 32 mg/L (≈ 74.9 µM) | Cc1c(Cc2c(Cl)cccc2Cl)c(=O)ccn1Cc1c(Cl)cccc1Cl |
| 0.29 µM | 1 mg/L (≈ 2.68 µM) | Cc1c(Cc2c(Cl)cccc2Cl)c(=O)ccn1Cc1ccc(N)cc1 |
| 0.47 µM | 2 mg/L (≈ 5.74 µM) | Cc1c(Cc2c(Cl)cccc2Cl)c(=O)ccn1Cc1ccco1 |
| 4.3 µM | 16 mg/L (≈ 50.4 µM) | Cc1cccc(C)c1Cc1c(C)n(Cc2ccccc2)ccc1=O |

| IC50 [1] | MIC (Staphylococcus aureus) | SMILES |
| --- | --- | --- |
| 0.38 µM | 8 mg/L (≈ 24.7 µM) | CCCCc1cc(=O)c(Cc2c(Cl)cccc2Cl)c(C)[nH]1 |
| 0.31 µM | 2 mg/L (≈ 6.17 µM) | CCCCn1ccc(=O)c(Cc2c(Cl)cccc2Cl)c1C |
| 0.22 µM | 32 mg/L (≈ 78.4 µM) | CCCCCCCCCCn1ccc(=O)c(Cc2c(Cl)cccc2Cl)c1C |
| 0.29 µM | 2 mg/L (≈ 5.49 µM) | Cc1[nH]c(CC2CCCCC2)cc(=O)c1Cc1c(Cl)cccc1Cl |
| > 100 µM |  | Cc1c(/C=C/c2ccccn2)c(=O)ccn1Cc1ccccc1 |
| 0.39 µM | 2 mg/L (≈ 5.85 µM) | Cc1c(Cc2c(F)cccc2Cl)c(=O)ccn1Cc1ccccc1 |
| 120 µM | > 64 mg/L | Cc1[nH]ccc(=O)c1Cc1c(Cl)cccc1Cl |
| 1.5 µM | 8 mg/L (≈ 20.4 µM) | Cc1c(Cc2c(Cl)cc(Cl)cc2Cl)c(=O)ccn1Cc1ccccc1 |
| 11 µM | > 128 mg/L | Cc1c(Cc2c(Cl)cccc2Cl)c(=O)ccn1C |
| 2.5 µM | 32 mg/L (≈ 79.7 µM) | Cc1c(Cc2c(Cl)cccc2Cl)c(=O)ccn1Cc1ccc(C(N)=O)cc1 |
| 0.78 µM | 8 mg/L (≈ 21.5 µM) | CCc1c(Cc2c(Cl)cccc2Cl)c(=O)ccn1Cc1ccccc1 |
| 1.9 µM | 64 mg/L (≈ 124 µM) | Cc1c(Cc2c(Cl)cccc2Cl)c(=O)ccn1CC(C)(C)SCc1cccc(C(F)(F)F)c1 |
| 61 µM | > 128 mg/L | CCCCc1c(C)n(Cc2ccccc2)ccc1=O |
| 0.22 µM | 0.25 mg/L (≈ 0.686 µM) | Cc1c(Cc2c(Cl)cccc2Cl)c(=O)ccn1CC1CCCCC1 |
| 2.9 µM |  | Cc1c(-c2ccccc2)c(=O)ccn1Cc1ccccc1 |
| 1.8 µM | 16 mg/L (≈ 39.7 µM) | Cc1c(Cc2c(Cl)cccc2Cl)c(=O)ccn1Cc1ccc([N+](=O)[O-])cc1 |

| SMILES | IC50 [1] | MIC (Staphylococcus aureus) |
| --- | --- | --- |
| Oc1cc(Cl)ccc1Oc1ccc(Cl)cc1Cl [TRICLOSAN] | 0.51 µM | 0.125 mg/L (≈ 0.432 µM) |

Source: ChEMBL document CHEMBL1144559, “4-Pyridone derivatives as new inhibitors of bacterial enoyl-ACP reductase FabI” (Bioorg Med Chem, 2007)
